Laboratory results published in ChEMBL document CHEMBL3102842, “Direct synthesis of C3-mono-functionalized oxindoles from N-unprotected 2-oxindole and their antileishmanial activity” (Bioorg Med Chem, 2014).
≈ marks a conversion by molar mass, not a printed value.

Tests used:
Leishmania infantum [1] = experiment: Antileishmanial activity against Leishmania infantum zymodeme MON-1 promastigotes assessed as parasite survival at 10 to 100 ug/ml after 48 hrs; type: functional
In short: (§1)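 Log-phase promastigotes from 26 °C Schneider's Drosophila medium with 10% heat-inactivated FCS, pH 7.2, adjusted to 5×10^6 parasites/mL. Compounds in DMSO (≤1% v/v) at 10–100 µg/mL, incubated at 26 °C. Surviving promastigotes counted in a Neubauer chamber and compared with drug-free controls.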

[2] = Therapeutic index, ratio of TC50 for mouse RAW264.7 cells to EC50 for Leishmania infantum zymodeme MON-1 axenic amastigotes after 48 hrs; conditions: read-out: TI
In short: (§2)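 Index calculated as TC50 on RAW 264.7 macrophages (MTT assay) divided by EC50 on L. infantum promastigotes or axenic amastigotes, using the same incubation time (24 or 48 h) for both.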

Leishmania infantum [3] = experiment: Antileishmanial activity against Leishmania infantum zymodeme MON-1 axenic amastigotes assessed as parasite survival after 48 hrs; type: functional, organism-based; conditions: zymodeme MON-1, 48 h
In short: (§3)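 Axenic amastigotes grown cell-free at 37 °C, 5% CO2 in MAA/20 (modified medium 199 with Hank's salts, tryptocasein, glucose, glutamine, NaHCO3, hemin, 25 mM HEPES, pH 6.5, 20% heat-inactivated FBS). Compounds in DMSO (≤1% v/v) at 10–100 µg/mL, 37 °C. Viability read after TO-PRO-3 staining (10 min, room temperature) by ImageStream imaging cytometry, ≥10,000 events per sample.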

[4] = Therapeutic index, ratio of TC50 for mouse RAW264.7 cells to EC50 for Leishmania infantum zymodeme MON-1 promastigotes after 48 hrs; conditions: read-out: TI; in short: as §2
[5] = Cytotoxicity against mouse RAW264.7 cells after 48 hrs by MTT assay; type: cell-based; conditions: read-out: TC50
In short: (§4)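 RAW 264.7 cells in RPMI 1640 with L-glutamine, 10% FBS and penicillin/streptomycin, seeded at 1×10^5 cells/well and left to adhere overnight at 37 °C, 5% CO2. Compounds at 10, 50 and 100 µg/mL, 37 °C. MTT (5 mg/mL) added for 4 h, formazan dissolved in DMSO, A540 read. Survival expressed as percent of untreated control, in triplicate. TC50 taken as the 50% macrophage-death concentration.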

Leishmania infantum [6] = experiment: Antileishmanial activity against Leishmania infantum zymodeme MON-1 promastigotes assessed as parasite survival after 48 hrs; type: functional, organism-based; conditions: zymodeme MON-1, 48 h; in short: as §1
[7] = Therapeutic index, ratio of TC50 for mouse RAW264.7 cells to EC50 for Leishmania infantum zymodeme MON-1 axenic amastigotes; conditions: read-out: TI; in short: as §2
Leishmania infantum [8] = experiment: Antileishmanial activity against Leishmania infantum zymodeme MON-1 axenic amastigotes assessed as parasite survival after 24 hrs; type: functional, organism-based; conditions: zymodeme MON-1, 24 h; in short: as §3
[9] = Therapeutic index, ratio of TC50 for mouse RAW264.7 cells to EC50 for Leishmania infantum zymodeme MON-1 promastigotes after 24 hrs; conditions: read-out: TI; in short: as §2
[10] = Cytotoxicity against mouse RAW264.7 cells after 24 hrs by MTT assay; type: cell-based; conditions: read-out: TC50; in short: as §4
Leishmania infantum [11] = experiment: Antileishmanial activity against Leishmania infantum zymodeme MON-1 promastigotes assessed as parasite survival after 24 hrs; type: functional, organism-based; conditions: zymodeme MON-1, 24 h; in short: as §1

| Compound | Activity (Leishmania infantum [1]) | selectivity ratio at 48 h [2] | EC50 (Leishmania infantum [3]) | EC95 (Leishmania infantum [3]) | selectivity ratio at 48 h [4] | CC50 at 48 h [5] | EC50 (Leishmania infantum [6]) | EC95 (Leishmania infantum [6]) | selectivity ratio [7] | EC50 (Leishmania infantum [8]) | EC95 (Leishmania infantum [8]) | selectivity ratio at 24 h [9] | CC50 at 24 h [10] | EC50 (Leishmania infantum [11]) | EC95 (Leishmania infantum [11]) |
| --- | --- | --- | --- | --- | --- | --- | --- | --- | --- | --- | --- | --- | --- | --- | --- |
| Cc1ccc([C@@H]2CC(=O)C[C@@H](c3ccc(C)cc3)C23C(=O)Nc2ccccc23)cc1 | >74% | 20.3 | 1.9 µg/mL (≈ 4.8 µM) | 69.9 µg/mL (≈ 177 µM) | 18.7 | 38.6 µg/mL (≈ 97.6 µM) | 2 µg/mL (≈ 5.06 µM) | 71.4 µg/mL (≈ 181 µM) | 10.6 | 5.9 µg/mL (≈ 14.9 µM) | 69.4 µg/mL (≈ 175 µM) | 10.2 | 62.8 µg/mL (≈ 159 µM) | 6.1 µg/mL (≈ 15.4 µM) | 72.1 µg/mL (≈ 182 µM) |
| COc1ccc([C@@H]2CC(=O)C[C@@H](c3ccc(OC)cc3)C23C(=O)Nc2ccccc23)cc1 | >74% | 3.4 | 15.1 µg/mL (≈ 35.3 µM) | 74.8 µg/mL (≈ 175 µM) | 3.1 | 51 µg/mL (≈ 119 µM) | 16.2 µg/mL (≈ 37.9 µM) | 75.2 µg/mL (≈ 176 µM) | 3.8 | 21 µg/mL (≈ 49.1 µM) | 79.3 µg/mL (≈ 185 µM) | 3.3 | 80.5 µg/mL (≈ 188 µM) | 23.9 µg/mL (≈ 55.9 µM) | 82.4 µg/mL (≈ 193 µM) |
| O=C1C[C@@H](c2ccc(Cl)cc2)C2(C(=O)Nc3ccccc32)[C@H](c2ccc(Cl)cc2)C1 | >74% | 4.4 | 4.9 µg/mL (≈ 11.2 µM) | 69.9 µg/mL (≈ 160 µM) | 4.2 | 21.3 µg/mL (≈ 48.8 µM) | 5.1 µg/mL (≈ 11.7 µM) | 72.1 µg/mL (≈ 165 µM) | 2.1 | 21 µg/mL (≈ 48.1 µM) | 75.2 µg/mL (≈ 172 µM) | 1.8 | 44 µg/mL (≈ 101 µM) | 23.4 µg/mL (≈ 53.6 µM) | 77.1 µg/mL (≈ 177 µM) |
| O=C(CC(c1ccc(Cl)cc1)C1C(=O)Nc2ccccc21)c1ccccc1 (configuration not stated) | – | 3.5 | 10.1 µg/mL (≈ 26.9 µM) | 70.2 µg/mL (≈ 187 µM) | 3 | 35 µg/mL (≈ 93.1 µM) | 11.5 µg/mL (≈ 30.6 µM) | 73.6 µg/mL (≈ 196 µM) | 2 | 18.5 µg/mL (≈ 49.2 µM) | 74 µg/mL (≈ 197 µM) | 1.8 | 36.9 µg/mL (≈ 98.2 µM) | 19.7 µg/mL (≈ 52.4 µM) | 76.5 µg/mL (≈ 204 µM) |
| O=C(CC(c1cccc(Cl)c1)C1C(=O)Nc2ccccc21)c1ccccc1 (configuration not stated) | – | 9.3 | 12.5 µg/mL (≈ 33.3 µM) | 71.5 µg/mL (≈ 190 µM) | 8.8 | 116 µg/mL (≈ 309 µM) | 13.2 µg/mL (≈ 35.1 µM) | 74 µg/mL (≈ 197 µM) | 6.3 | 30.5 µg/mL (≈ 81.1 µM) | 80.2 µg/mL (≈ 213 µM) | 6.1 | 193 µg/mL (≈ 514 µM) | 31.6 µg/mL (≈ 84.1 µM) | 85.5 µg/mL (≈ 227 µM) |
| O=C1C[C@@H](c2ccccc2)C2(C(=O)Nc3ccccc32)[C@H](c2ccccc2)C1 | >74% | 11.4 | 5.7 µg/mL (≈ 15.5 µM) | 74.1 µg/mL (≈ 202 µM) | 9.4 | 65.2 µg/mL (≈ 177 µM) | 6.9 µg/mL (≈ 18.8 µM) | 73.2 µg/mL (≈ 199 µM) | 3.1 | 28.5 µg/mL (≈ 77.6 µM) | 78.3 µg/mL (≈ 213 µM) | 2.9 | 88.8 µg/mL (≈ 242 µM) | 29.8 µg/mL (≈ 81.1 µM) | 86.1 µg/mL (≈ 234 µM) |
| O=C(C[C@@H](c1ccccc1)[C@H]1C(=O)Nc2ccccc21)c1ccccc1 (relative stereo) | – | 11.2 | 5.9 µg/mL (≈ 17.3 µM) | 69.4 µg/mL (≈ 203 µM) | 10.6 | 66.6 µg/mL (≈ 195 µM) | 6.3 µg/mL (≈ 18.5 µM) | 72.1 µg/mL (≈ 211 µM) | 4.7 | 15.3 µg/mL (≈ 44.8 µM) | 75.6 µg/mL (≈ 221 µM) | 4.4 | 71.6 µg/mL (≈ 210 µM) | 16.2 µg/mL (≈ 47.5 µM) | 77.8 µg/mL (≈ 228 µM) |
| Cc1ccc([C@H](CC(=O)c2ccccc2)[C@H]2C(=O)Nc3ccccc32)cc1 (relative stereo) | – | 1.3 | 48.4 µg/mL (≈ 136 µM) | 94.3 µg/mL (≈ 265 µM) | 1.3 | 67.6 µg/mL (≈ 190 µM) | 51.6 µg/mL (≈ 145 µM) | 96 µg/mL (≈ 270 µM) | 1.6 | 60.1 µg/mL (≈ 169 µM) | 99.5 µg/mL (≈ 280 µM) | 1.5 | 93.3 µg/mL (≈ 262 µM) | 62 µg/mL (≈ 174 µM) | 111 µg/mL (≈ 312 µM) |
| COc1ccc([C@H](CC(=O)c2ccccc2)[C@H]2C(=O)Nc3ccccc32)cc1 (relative stereo) | – | 2.7 | 13.1 µg/mL (≈ 35.3 µM) | 71.2 µg/mL (≈ 192 µM) | 2.5 | 35.4 µg/mL (≈ 95.3 µM) | 14.2 µg/mL (≈ 38.2 µM) | 74 µg/mL (≈ 199 µM) | 1.7 | 24.2 µg/mL (≈ 65.2 µM) | 75.4 µg/mL (≈ 203 µM) | 1.3 | 41 µg/mL (≈ 110 µM) | 29.7 µg/mL (≈ 80 µM) | 78.5 µg/mL (≈ 211 µM) |
| C[C@@H]1[C@H](O)[C@@H](C)/C=C/C=C/C=C/C=C/C=C/C=C/C=C/[C@H](O[C@@H]2O[C@H](C)[C@@H](O)[C@H](N)[C@@H]2O)C[C@@H]2O[C@](O)(C[C@@H](O)C[C@@H](O)[C@H](O)CC[C@@H](O)C[C@@H](O)CC(=O)O[C@H]1C)C[C@H](O)[C@H]2C(=O)O [AMPHOTERICIN B] | – | 8.2 | 0.4 µg/mL (≈ 0.433 µM) | 3.4 µg/mL (≈ 3.68 µM) | 8.2 | 3.1 µg/mL (≈ 3.35 µM) | 0.4 µg/mL (≈ 0.433 µM) | 3.9 µg/mL (≈ 4.22 µM) | 39.1 | 0.5 µg/mL (≈ 0.541 µM) | 3.9 µg/mL (≈ 4.22 µM) | 35.1 | 19.6 µg/mL (≈ 21.2 µM) | 0.55 µg/mL (≈ 0.595 µM) | 3.9 µg/mL (≈ 4.22 µM) |
| O=C(/C=C/c1ccccc1)c1ccccc1 [CHALCONE] | – | 23.7 | 1.3 µg/mL (≈ 6.24 µM) | 69.9 µg/mL (≈ 336 µM) | 20.1 | 30.7 µg/mL (≈ 147 µM) | 1.5 µg/mL (≈ 7.2 µM) | 71.1 µg/mL (≈ 341 µM) | 5.5 | 5.1 µg/mL (≈ 24.5 µM) | 79.5 µg/mL (≈ 382 µM) | 4.9 | 28.1 µg/mL (≈ 135 µM) | 5.7 µg/mL (≈ 27.4 µM) | 83.5 µg/mL (≈ 401 µM) |
| O=C1Cc2ccccc2N1 [OXINDOLE] | – | 2.2 | 69.5 µg/mL (≈ 522 µM) | 136 µg/mL (≈ 1020 µM) | 2.1 | 154 µg/mL (≈ 1160 µM) | 72.4 µg/mL (≈ 544 µM) | 146 µg/mL (≈ 1100 µM) | 0.6 | 199 µg/mL (≈ 1490 µM) | 430 µg/mL (≈ 3230 µM) | 0.5 | 126 µg/mL (≈ 945 µM) | 232 µg/mL (≈ 1750 µM) | 447 µg/mL (≈ 3360 µM) |
